{"source": "ChEMBL document CHEMBL1121966", "about": "“(2R*,3S*)-1-[125I]Iodo-2,3-bis(4-hydroxyphenyl)pentane ([125I]iodonorhexestrol) and (2R*,3S*)-1-[77Br]Bromo-2,3-bis(4-hydroxyphenyl)pentane ([77Br]bromonorhexestrol), two gamma-emitting estrogens that show receptor-mediated uptake by target tissues in vivo” (1982)", "key": {"[1]": {"organism": "Rattus norvegicus", "test": "Percent injected dose per gram spleen at 1 hr with unlabeled estradiol", "format": "functional", "in_short": "(§1)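 Same iv biodistribution in immature female rats, killed at 1 h, with unlabeled estradiol coinjected to block receptor uptake: 9 μg with [125I]iodonorhexestrol (3 rats), 18 μg with the [77Br]bromonorhexestrol/16α-[125I]iodoestradiol pair (5 rats). Tissue and blood radioactivity were counted as % injected dose/g and tissue-to-blood ratio.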"}, "[2]": {"test": "Spleen/blood distribution ratio was determined in immature female rats at 1 hr with unlabeled estradiol", "format": "functional"}, "[3]": {"test": "Ovary/blood distribution ratio was determined in immature female rats at 6 hr", "format": "functional", "in_short": "(§2)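 Dual-label study in immature 25-day female Sprague-Dawley rats (ca. 50 g). Each received 2 μCi [77Br]bromo tracer (≤1.25 pmol/dose) and 2 μCi 16α-[125I]iodoestradiol (2 pmol/dose) by tail or jugular vein, in ethanol diluted with saline/rat serum 1:1. Rats were killed at 3 or 6 h; blood and 11 tissues were weighed and counted. Five rats per time point; mean ± SD.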"}, "[4]": {"organism": "Rattus norvegicus", "test": "Percent injected dose per gram esophagus at 3h", "format": "functional", "in_short": "as §2"}, "[5]": {"test": "Esophagus/blood distribution ratio was determined in immature female rats at 1 hr", "format": "functional", "in_short": "(§3)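 Immature (25-day, ca. 50 g) Sprague-Dawley female rats received an iv injection (jugular or tail vein) of HPLC-purified tracer in ethanol plus 0.9% NaCl/rat serum 1:1. Doses were 2 μCi [125I]iodo tracer (≤15 pmol), or 2 μCi [77Br]bromo tracer (≤1.25 pmol) with 2 μCi 16α-[125I]iodoestradiol. Animals were killed at 1 h; blood and tissues were weighed and γ-counted. Blocking: coinjected unlabeled estradiol, 9 μg (iodo) or 18 μg (bromo). Mean ± SD.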"}, "[6]": {"organism": "Rattus norvegicus", "test": "Percent injected dose per gram liver at 6 hr", "format": "functional", "in_short": "(§4)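 Immature (25 day) female Sprague-Dawley rats (ca. 50 g) were dosed iv (jugular or tail vein) in ethanol plus 0.9% NaCl/rat serum (1:1). Doses were 2 μCi of [125I]iodonorhexestrol (≤15 pmol/dose), or 2 μCi each of [77Br]bromonorhexestrol (≤1.25 pmol/dose) and 16α-[125I]iodoestradiol (2 pmol/dose). Rats were killed at 1, 3 or 6 h; blood and tissues were weighed and γ-counted. Thyroid weight assumed 0.005 g/100 g body weight. Mean ± SD.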"}, "[7]": {"test": "Lung/blood distribution ratio was determined in immature female rats at 3h", "format": "functional", "in_short": "as §2"}, "[8]": {"organism": "Rattus norvegicus", "test": "Percent injected dose per gram Uterus at 1 hr with unlabeled estradiol", "format": "functional", "in_short": "as §3"}, "[9]": {"test": "Spleen/blood distribution ratio was determined immature female rats at 3h", "format": "functional", "in_short": "as §4"}, "[10]": {"organism": "Rattus norvegicus", "test": "Percent injected dose per gram blood at 3h", "format": "functional", "in_short": "as §2"}, "[11]": {"test": "Lung/blood distribution ratio was determined in immature female rats at 6 hr", "format": "functional", "in_short": "as §2"}, "[12]": {"organism": "Rattus norvegicus", "test": "Percent injected dose per gram Muscle at 3h", "format": "functional", "in_short": "as §2"}, "[13]": {"organism": "Rattus norvegicus", "test": "Percent injected dose per gram Ovaries at 1 hr", "format": "functional", "in_short": "as §3"}, "[14]": {"organism": "Rattus norvegicus", "test": "Percent injected dose per gram Uterus at 3h", "format": "functional", "in_short": "as §2"}, "[15]": {"organism": "Rattus norvegicus", "test": "Percent injected dose per gram lung at 1 hr", "format": "functional", "in_short": "as §4"}, "[16]": {"test": "Ovary/blood distribution ratio was determined in immature female rats at 3h", "format": "functional", "in_short": "as §2"}, "[17]": {"organism": "Rattus norvegicus", "test": "Percent injected dose per gram spleen at 3h", "format": "functional", "in_short": "as §4"}, "[18]": {"organism": "Rattus norvegicus", "test": "Percent injected dose per gram thyroid at 1 hr with unlabeled estradiol", "format": "functional, Thyroid gland", "in_short": "as §1"}, "[19]": {"organism": "Rattus norvegicus", "test": "Percent injected dose per gram esophagus at 1 hr", "format": "functional", "in_short": "as §3"}, "[20]": {"organism": "Rattus norvegicus", "test": "Percent injected dose per gram kidney at 3h", "format": "functional", "in_short": "as §2"}, "[21]": {"test": "Lung/blood distribution ratio was determined in immature female rats at 1 hr", "format": "functional", "in_short": "as §3"}, "[22]": {"test": "Kidney/blood distribution ratio was determined in immature female rats at 1 hr", "format": "functional", "in_short": "as §3"}, "[23]": {"test": "Muscle/blood distribution ratio was determined in immature female rats at 1 hr", "format": "functional", "in_short": "as §3"}, "[24]": {"organism": "Rattus norvegicus", "test": "Percent injected dose per gram blood at 6 hr", "format": "functional", "in_short": "as §2"}, "[25]": {"test": "Liver/blood distribution ratio was determined in immature female rats at 3h", "format": "functional", "in_short": "as §2"}, "[26]": {"test": "Tissue/blood distribution ratio was measured in immature female rats at 3h", "format": "functional", "in_short": "as §4"}, "[27]": {"organism": "Rattus norvegicus", "test": "Percent injected dose per gram Ovaries at 6 hr", "format": "functional", "in_short": "as §2"}, "[28]": {"test": "Kidney/blood distribution ratio was determined in immature female rats at 1 hr with unlabeled estradiol", "format": "functional", "in_short": "as §3"}, "[29]": {"test": "Esophagus/blood distribution ratio was determined in immature female rats at 6 hr", "format": "functional", "in_short": "as §2"}, "[30]": {"test": "Muscle/blood distribution ratio was determined in immature female rats at 6 hr", "format": "functional", "in_short": "as §2"}, "[31]": {"test": "Thyroid/blood distribution ratio was determined in immature female rats at 3h", "format": "functional", "in_short": "as §4"}, "[32]": {"organism": "Rattus norvegicus", "test": "Percent injected dose per gram lung at 3h", "format": "functional", "in_short": "as §4"}, "[33]": {"test": "Ovary/blood distribution ratio was determined in immature female rats at 1 hr", "format": "functional", "in_short": "as §3"}, "[34]": {"organism": "Rattus norvegicus", "test": "Percent injected dose per gram liver at 1 hr", "format": "functional", "in_short": "as §4"}, "[35]": {"test": "Liver/blood distribution ratio was determined in immature female rats at 1 hr", "format": "functional", "in_short": "as §3"}, "[36]": {"test": "Kidney/blood distribution ratio was determined in immature female rats at 3h", "format": "functional", "in_short": "as §2"}, "[37]": {"organism": "Rattus norvegicus", "test": "Percent injected dose per gram kidney at 1 hr with unlabeled estradiol", "format": "functional", "in_short": "as §3"}, "[38]": {"organism": "Rattus norvegicus", "test": "Percent injected dose per gram Uterus at 6 hr", "format": "functional", "in_short": "as §2"}, "[39]": {"organism": "Rattus norvegicus", "test": "Percent injected dose per gram spleen at 6 hr", "format": "functional", "in_short": "as §4"}, "[40]": {"organism": "Rattus norvegicus", "test": "Percent injected dose per gram Ovaries at 1 hr with unlabeled estradiol", "format": "functional", "in_short": "as §3"}}, "data": [{"smiles": "C[C@]12CC[C@@H]3c4ccc(O)cc4CC[C@H]3[C@@H]1C[C@@H](I)[C@@H]2O", "values": [{"measurement": "Injected dose", "setting": "[1]", "value": 0.79, "unit": "%"}, {"measurement": "Ratio", "setting": "[2]", "value": 0.67}, {"measurement": "Ratio", "setting": "[3]", "value": 2.49}, {"measurement": "Injected dose", "setting": "[4]", "value": 0.32, "unit": "%"}, {"measurement": "Ratio", "setting": "[5]", "value": 0.62}, {"measurement": "Injected dose", "setting": "[6]", "value": 0.9, "unit": "%"}, {"measurement": "Ratio", "setting": "[7]", "value": 0.67}, {"measurement": "Injected dose", "setting": "[8]", "value": 1.81, "unit": "%"}, {"measurement": "Ratio", "setting": "[9]", "value": 0.27}, {"measurement": "Injected dose", "setting": "[10]", "value": 0.46, "unit": "%"}, {"measurement": "Ratio", "setting": "[11]", "value": 0.93}, {"measurement": "Injected dose", "setting": "[12]", "value": 0.15, "unit": "%"}, {"measurement": "Injected dose", "setting": "[13]", "value": 4.17, "unit": "%"}, {"measurement": "Injected dose", "setting": "[14]", "value": 6.83, "unit": "%"}, {"measurement": "Injected dose", "setting": "[15]", "value": 0.75, "unit": "%"}, {"measurement": "Ratio", "setting": "[16]", "value": 2.03}, {"measurement": "Injected dose", "setting": "[17]", "value": 0.18, "unit": "%"}, {"measurement": "Injected dose", "setting": "[18]", "value": 11.9, "unit": "%"}, {"measurement": "Injected dose", "setting": "[19]", "value": 0.49, "unit": "%"}, {"measurement": "Injected dose", "setting": "[20]", "value": 0.94, "unit": "%"}, {"measurement": "Ratio", "setting": "[21]", "value": 0.86}, {"measurement": "Ratio", "setting": "[22]", "value": 2}, {"measurement": "Ratio", "setting": "[23]", "value": 0.42}, {"measurement": "Injected dose", "setting": "[24]", "value": 0.22, "unit": "%"}, {"measurement": "Ratio", "setting": "[25]", "value": 4.76}, {"measurement": "Ratio", "setting": "[26]", "value": 1}, {"measurement": "Injected dose", "setting": "[27]", "value": 0.52, "unit": "%"}, {"measurement": "Ratio", "setting": "[28]", "value": 1.4}, {"measurement": "Ratio", "setting": "[29]", "value": 0.76}, {"measurement": "Ratio", "setting": "[30]", "value": 0.27}, {"measurement": "Ratio", "setting": "[31]", "value": 192.8}, {"measurement": "Injected dose", "setting": "[32]", "value": 0.36, "unit": "%"}, {"measurement": "Ratio", "setting": "[33]", "value": 3.02}, {"measurement": "Injected dose", "setting": "[34]", "value": 2.37, "unit": "%"}, {"measurement": "Ratio", "setting": "[35]", "value": 3.55}, {"measurement": "Ratio", "setting": "[36]", "value": 1.83}, {"measurement": "Injected dose", "setting": "[37]", "value": 2.77, "unit": "%"}, {"measurement": "Injected dose", "setting": "[38]", "value": 1.57, "unit": "%"}, {"measurement": "Injected dose", "setting": "[39]", "value": 0.08, "unit": "%"}, {"measurement": "Injected dose", "setting": "[40]", "value": 2.47, "unit": "%"}]}]}
